From ChEMBL document CHEMBL4270555, “Synthesis and biological evaluation of magnolol derivatives as melatonergic receptor agonists with potential use in depression” (Eur J Med Chem, 2018) come the findings set out here.

Data set [1] deals with Mus musculus. The data set is described as follows: Increase in 5-hydroxyindole-3-acetic acid level in Kunming mouse hippocampus at 40 mg/kg, po treated for 7 days by HPLC-ECD analysis. Type of data set: functional, organism-based. The procedure, abridged: (§1)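 Male Kunming mice (18–20 g) given vehicle or 40 mg/kg for 7 days, then killed by cervical dislocation. Frontal cortex, hippocampus, striatum, hypothalamus and thalamus dissected on ice, homogenized in ice-cold 0.2 M perchloric acid with 0.1 mM EDTA, centrifuged 15,000 rpm, 20 min, 4 °C. Supernatant analysed by HPLC-ECD at +0.50 V; phosphate/octanesulfonate mobile phase pH 3.0 with 12% methanol. Levels in ng/g, mean ± SEM.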

Data set [2] deals with Mus musculus. Description: Increase in norepinephrine level in Kunming mouse striatum at 40 mg/kg, po treated for 7 days by HPLC-ECD analysis. Type of data set: functional, organism-based. The procedure, abridged:
as §1

Data set [3] in a line: Drug metabolism in Sprague-Dawley rat plasma assessed as 5,5'-diallyl-2'-hydroxybiphenyl-2-yl hydrogen sulfate formation at 100 mg/kg, po by UPLC-IT-TOF-MS analysis. It is filed as ADME, organism-based. The following applies: in vivo. The gist of the method:
(§2)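 Male/unspecified SD rats (n = 6) housed individually in metabolic cages, dosed orally at 100.0 mg/kg; controls given 0.5% CMC-Na orally. Plasma, urine and faeces collected. LC-IT-TOF-MS on C18 column at 30 °C, formic acid (0.05%) water/acetonitrile gradient 5–100% B over 18 min, 0.2 mL/min; positive and negative ion modes with automatic MS/MS.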

For data set [4], the system named is Mus musculus. Description: Increase in ratio of 3,4-dihydroxyphenylacetic acid and 4-hydroxy-3-methoxyphenylacetic acid to dopamine level in Kunming mouse frontal cortex at 40 mg/kg, po treated for 7 days by HPLC-ECD analysis. It is filed as functional, organism-based. The procedure, abridged: as §1
Data set [5] in a line: Drug metabolism in Sprague-Dawley rat feces assessed as (2S,3S,4S,5R,6S)-6-(5,5'-diallyl-2'-methoxybiphenyl-2-yloxy)-3,4,5-trihydroxytetrahydro-2H-pyran-2-carboxylic acid formation at 100 mg/kg, po by UPLC-IT-TOF-MS analysis. Type of data set: ADME, organism-based. The following applies: in vivo. The gist of the method: (§3)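 Rats (n = 6) housed in metabolic cages received 100.0 mg/kg orally; controls received 0.5% CMC-Na. Plasma, urine and faeces were collected and analyzed by LC-IT-TOF-MS on a C18 column at 30 °C. Gradient 5–100% acetonitrile with 0.05% formic acid over 18 min at 0.2 mL/min; positive and negative ion MS/MS.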

Data set [6] can be described thus: Drug metabolism in Sprague-Dawley rat feces assessed as (2S,3S,4S,5R,6S)-3,4,5-trihydroxy-6-(5-(1-hydroxyallyl)-5'-(2-hydroxypropyl)-2'-methoxybiphenyl-2-yloxy)tetrahydro-2H-pyran-2-carboxylic acid formation at 100 mg/kg, po by UPLC-IT-TOF-MS analysis. It is filed as ADME, organism-based. As to conditions: in vivo. The gist of the method:
as §3

Data set [7] is described as follows: Drug metabolism in Sprague-Dawley rat urine assessed as 1-(5'-allyl-2'-hydroxy-6-((2S,3R,4S,5S,6R)-3,4,5-trihydroxy-6-(hydroxymethyl)tetrahydro-2H-pyran-2-yloxy)biphenyl-3-yl)prop-2-en-1-one formation at 100 mg/kg, po by UPLC-IT-TOF-MS analysis. Type of data set: ADME, organism-based. The following applies: in vivo. The gist of the method: as §2
For data set [8], the system named is Mus musculus. The data set is described as follows: Increase in 5-hydroxyindole-3-acetic acid level in Kunming mouse hypothalamus at 40 mg/kg, po treated for 7 days by HPLC-ECD analysis. Type of data set: functional, organism-based. The gist of the method: as §1
Data set [9] has as its system Mus musculus. The data set is described as follows: Decrease in dopamine level in Kunming mouse hippocampus at 40 mg/kg, po treated for 7 days by HPLC-ECD analysis. It is filed as functional, organism-based. The procedure, abridged: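 Male Kunming mice received vehicle or 40 mg/kg for 7 days, then were killed by cervical dislocation and the brain regions dissected on ice. Tissue was homogenized in ice-cold 0.2 M perchloric acid with 0.1 mM EDTA and centrifuged at 15,000 rpm, 20 min, 4 °C. Supernatant was analyzed by HPLC-ECD (+0.50 V; phosphate/octanesulfonate mobile phase, pH 3.0). Results in ng/g, mean ± SEM.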

Data set [10] in a line: Retention time of the compound by UPLC-IT-TOF-MS analysis. It is filed as physicochemical. The procedure, abridged: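 Retention on C18 column (100 × 2.1 mm, 1.8 µm) at 30 °C; mobile phase A 0.05% formic acid in water, B 0.05% formic acid in acetonitrile, 0.2 mL/min, linear 5–100% B over 0–18.0 min; IT-TOF-MS detection in positive and negative modes.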
Data set [11] is described as follows: Drug metabolism in Sprague-Dawley rat plasma assessed as 5,5'-diallylbiphenyl-2,2'-diol formation at 100 mg/kg, po by UPLC-IT-TOF-MS analysis. Type of data set: ADME, organism-based. The following applies: in vivo. The gist of the method: as §2
Data set [12] in a line: Drug metabolism in Sprague-Dawley rat urine assessed as (2S,3S,4S,5R,6S)-3,4,5-trihydroxy-6-(5-(1-hydroxyallyl)-5'-(1-hydroxypropyl)-2'-((2S,3R,4S,5S,6R)-3,4,5-trihydroxy-6-(hydroxymethyl)tetrahydro-2H-pyran-2-yloxy)biphenyl-2-yloxy)tetrahydro-2H-pyran-2-carboxylic acid formation at 100 mg/kg, po by UPLC-IT-TOF-MS analysis. Type of data set: ADME, organism-based. The following applies: in vivo. The gist of the method: as §2

Data set [13] is described as follows: Drug metabolism in Sprague-Dawley rat plasma assessed as 5,5'-bis(1-hydroxyallyl)biphenyl-2,2'-diol formation at 100 mg/kg, po by UPLC-IT-TOF-MS analysis. It is filed as ADME, organism-based. The following applies: in vivo. The procedure, abridged: as §2
Data set [14] can be described thus: Drug metabolism in Sprague-Dawley rat plasma assessed as 5-allyl-5'-(1-hydroxyallyl)-2'-((2S,3R,4S,5S,6R)-3,4,5-trihydroxy-6-(hydroxymethyl)tetrahydro-2H-pyran-2-yloxy)biphenyl-2-yl hydrogen sulfate formation at 100 mg/kg, po by UPLC-IT-TOF-MS analysis. It is filed as ADME, organism-based. The following applies: in vivo. The procedure, abridged: as §2
The nature of data set [15]: Drug metabolism in Sprague-Dawley rat feces assessed as 2'-hydroxy-5'-(1-hydroxyallyl)-5-propylbiphenyl-2-yl hydrogen sulfate formation at 100 mg/kg, po by UPLC-IT-TOF-MS analysis. Type of data set: ADME, organism-based. As to conditions: in vivo. The procedure, abridged:
as §3

In data set [16] the target is T1, Melatonin receptor type 1B (Homo sapiens) (UniProt P49286).
T1 sequence (whole entry): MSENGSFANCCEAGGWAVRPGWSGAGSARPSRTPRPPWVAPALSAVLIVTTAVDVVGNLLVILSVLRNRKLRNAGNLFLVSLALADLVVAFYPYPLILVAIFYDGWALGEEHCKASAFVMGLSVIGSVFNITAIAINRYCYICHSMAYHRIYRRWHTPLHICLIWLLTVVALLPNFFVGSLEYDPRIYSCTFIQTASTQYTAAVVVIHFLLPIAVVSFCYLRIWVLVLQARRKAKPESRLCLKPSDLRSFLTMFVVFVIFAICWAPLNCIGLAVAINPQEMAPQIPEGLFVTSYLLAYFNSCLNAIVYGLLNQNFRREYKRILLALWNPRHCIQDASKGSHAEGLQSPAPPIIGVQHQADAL
The data set is described as follows: Agonist activity at human MT2 receptor expressed in HEK293 cells at 1 mM after 24 hrs by Fluo-8 dye-based calcium assay relative to control. It is filed as functional, cell-based. The gist of the method: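 Fluo-8 calcium assay in HEK293 cells stably expressing human MT1 or MT2, seeded 4×10^4/well and incubated 24 h. Compounds tested at 1.00 mM, agomelatine positive control at 3.33 µM; fluorescence at ex 485/em 525 nm. Agonism expressed as mean ± SD, n = 3.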

Data set [17] is described as follows: Toxicity in po dosed Sprague-Dawley rat measured continuously for first 4 hrs followed by measured every hour for next 24 hrs and at 6 hrs intervals for following 48 hrs post dose. Type of data set: organism-based. The following applies: in vivo. The procedure, abridged:
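Followed OECD 425 in adult SD rats (180–220 g), three groups of six. Vehicle control received 0.5% CMC-Na orally; separate male and female groups received 2000 mg/kg orally. Endpoints observed: behaviour, breathing, cutaneous effects, sensory nervous system responses, gastrointestinal effects and deaths.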

Each structure is given as a SMILES string. The source made the active and inactive calls. The rule behind the calls is not given here. A value given as a limit tells only on which side of the number the result lay.

For `C=CCc1ccc(O)c(-c2cc(CC=C)ccc2O[C@@H]2O[C@H](CO)[C@@H](O)[C@H](O)[C@H]2O)c1`, the outcome with Mus musculus [1], with Mus musculus [2], in the data set with Mus musculus [4], in the data set on Mus musculus [8] and with Mus musculus [9] was Active. Besides, the Drug metabolism result in [3] is recorded as “Metabolite_Notdetected”; in data set [5] it was “Metabolite_Notdetected”; in [6] it was “Metabolite_Notdetected”; in data set [7], “Metabolite_Detected”; in data set [11] it was “Metabolite_Notdetected”; in data set [12] it was “Metabolite_Detected”. The Drug metabolism result is given as “Metabolite_Notdetected” in [13], “Metabolite_Notdetected” in data set [14] and “Metabolite_Detected” in data set [15]. The compound also registered a Retention_time in [10] of 11.23 min. Further, in data set [16], the Activity came to 151%. The LD50 (in general, the dose at which mortality reaches 50%) at 76 h in [17] was above 2000 mg/kg.
